From ChEMBL document CHEMBL4002570, “Synthesis and cytostatic properties of polyfunctionalized furanoallocolchicinoids” (Eur J Med Chem, 2017)
Activity calls are given as the source filed them.

Key:
A549 = assay: Cytotoxicity against 2D culture of human A549 cells measured after 72 hrs by MTT assay; format: functional, cell-based; conditions: A549, 72 h
Outline: (§1)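 Cells (tumor lines and HaCaT in DMEM with 10% FCS; bone-marrow MSC at passages 2-6) seeded at 3x10⁵ cells/mL 24 h before and allowed to adhere. Compounds dissolved in DMSO (20 mM stock), diluted 20 µM to 0.1 nM, exposed 72 h. MTT added for the last 6 h, formazan dissolved in DMSO, OD read at 540 nm. IC50 taken from titration curves.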

MIA PaCa-2 [1] = assay: Induction of lysosomal membrane hyperpolarization in 3D culture of human MIAPaCa2 cells at 1 uM measured after 48 hrs by LysoTrackRed dye based flow cytometry; format: functional, cell-based
Outline: (§2)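 Spheroids on polyHEMA exposed to 1 µM for 48 h, trypsinized. Live cells stained for 1 h with DiOC₆ (mitochondrial potential), LysoTrackerRed (lysosomal potential) or propidium iodide (membrane permeability), then analyzed by flow cytometry.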

BXPC-3 = assay: Cytotoxicity against 2D culture of human BxPC3 cells measured after 72 hrs by MTT assay; format: functional, cell-based; conditions: BXPC-3, 72 h; outline: as §1
MIA PaCa-2 [2] = assay: Induction of cell membrane permeability in 3D culture of human MIAPaCa2 cells at 1 uM measured after 48 hrs by propidium iodide staining based flow cytometry; format: functional; outline: as §2
EA.hy 926 [3] = assay: Cytotoxicity against 3D culture of human EAhy926 cells up to 10000 nM measured after 72 hrs by MTT assay; format: cell-based; conditions: ea.hy 926, 72 h
Outline: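 Spheroids formed on polyHEMA-coated plates before drug addition, then handled like 2D MTT: dilutions from 20 µM to 0.1 nM, 72 h exposure, MTT for the final 6 h, DMSO solubilization, OD at 540 nm. Inhibition index = 1 − OD(exp)/OD(control); IC50 read at the 50% cutoff.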

COLO357 [4] = assay: Induction of total tubulin expression in 3D culture of human Colo-357 cells measured after 48 hrs by propidium iodide staining based flow cytometry; format: functional, cell-based
Outline: (§3)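 Spheroids on polyHEMA exposed to 1 µM for 48 h, trypsinized, permeabilized, stained with anti-tubulin antibody and phalloidin-AlexaFluor488 for F-actin, and analyzed by flow cytometry.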

PANC-1 [5] = assay: Disruption of preformed spheroids in human PANC1 cells at 1 uM measured after 48 hrs by propidium staining based flow cytometry; format: functional, cell-based
COLO357 [6] = assay: Induction of cell membrane permeability in 3D culture of human Colo-357 cells at 1 uM measured after 48 hrs by propidium iodide staining based flow cytometry; format: functional; outline: as §2
COLO357 [7] = assay: Induction of beta-tubulin expression in human Colo-357 cells assessed as mean fluorescence intensity at 1 uM measured after 24 hrs by Hoechst 33342 staining based confocal microscopic analysis (reference value: 52 +/- 12); format: functional
PANC-1 [8] = assay: Cytotoxicity against 2D culture of human PANC1 cells measured after 72 hrs by MTT assay; format: functional, cell-based; conditions: PANC-1, 72 h; outline: as §1
MIA PaCa-2 [9] = assay: Induction of F-actin expression in 3d culture of human MIAPaCa2 cells at 1 uM measured after 48 hrs by propidium staining based flow cytometry; format: functional, cell-based; outline: as §3
HaCaT = assay: Cytotoxicity against 2D culture of human HaCaT cells measured after 72 hrs by MTT assay; format: cell-based; outline: as §1
COLO357 [10] = assay: Disruption of preformed spheroids in human Colo-357 cells at 1 uM measured after 48 hrs by propidium staining based flow cytometry; format: functional, cell-based
COLO357 [11] = assay: Induction of beta-tubulin expression in human Colo-357 cells at 1 uM measured after 24 hrs by Hoechst 33342 staining based confocal microscopic analysis; format: functional, cell-based
Outline: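 Colo-357 in 2D exposed to 1 µM for 24 h, fixed, then stained with anti-β-tubulin antibody (red) and Hoechst 33342. Confocal imaging; mean fluorescence intensity from red pixel counts over several fields; significance taken at p<0.05.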

COLO357 [12] = assay: Induction of apoptosis in 3D culture of human Colo-357 cells assessed as accumulation at G2/M phase at 1 uM measured after 72 hrs by propidium iodide staining based flow cytometry; format: functional, cell-based
Outline: (§4)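 Cultures (2D or polyHEMA spheroids) exposed to 1 µM for 72 h. Cells trypsinized, washed in ice-cold PBS, fixed in 70% ethanol for 2 h at −20 °C, stained with propidium iodide 50 µg/ml plus […] 10 µg/ml. Flow cytometry with 2000 events. Phase distribution gated on dot plots; apoptotic cells excluded in 3D histograms.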

COLO357 [13] = assay: Induction of apoptosis in 2D culture of human Colo-357 cells assessed as accumulation at G2/M phase at 1 uM measured after 72 hrs by propidium iodide staining based flow cytometry; format: functional, cell-based; outline: as §4
MIA PaCa-2 [14] = assay: Induction of apoptosis in 3D culture of human MIAPaCa2 cells assessed as accumulation at G2/M phase at 1 uM measured after 72 hrs by propidium iodide staining based flow cytometry; format: functional, cell-based; outline: as §4
COLO357 [15] = assay: Induction of mitochondrial membrane hyperpolarization in 3D culture of human Colo-357 cells at 1 uM measured after 48 hrs by DiOC6 dye based flow cytometry; format: functional, cell-based; outline: as §2
MIA PaCa-2 [16] = assay: Induction of apoptosis in 2D culture of human MIAPaCa2 cells assessed as accumulation at G2/M phase at 1 uM measured after 72 hrs by propidium iodide staining based flow cytometry; format: functional, cell-based
MIA PaCa-2 [17] = assay: Cytotoxicity against 2D culture of human MIAPaCa2 cells measured after 72 hrs by MTT assay; format: functional, cell-based; conditions: MIA PaCa-2, 72 h; outline: as §1
MIA PaCa-2 [18] = assay: Induction of mitochondrial membrane hyperpolarization in 3D culture of human MIAPaCa2 cells at 1 uM measured after 48 hrs by DiOC6 dye based flow cytometry; format: functional, cell-based; outline: as §2
COLO357 [19] = assay: Disruption of mitotic spindle in human Colo-357 cells at 1 uM measured after 72 hrs by Hoechst 33342 staining based confocal microscopic analysis; format: functional, cell-based
[20] = Cytotoxicity against 2D culture of human MSC measured after 72 hrs by MTT assay; format: cell-based; outline: as §1
COLO357 [21] = assay: Induction of lysosomal membrane hyperpolarization in 3D culture of human Colo-357 cells at 1 uM measured after 48 hrs by LysoTrackRed dye based flow cytometry; format: functional, cell-based; outline: as §2
MIA PaCa-2 [22] = assay: Disruption of preformed spheroids in human MIAPaCa2 cells at 1 uM measured after 48 hrs by propidium staining based flow cytometry; format: functional, cell-based
EA.hy 926 [23] = assay: Cytotoxicity against 2D culture of human EAhy926 cells measured after 72 hrs by MTT assay; format: cell-based; conditions: EA.hy 926, 72 h; outline: as §1
COLO357 [24] = assay: Induction of F-actin expression in 3D culture of human Colo-357 cells at 1 uM measured after 48 hrs by propidium staining based flow cytometry; format: functional, cell-based; outline: as §3
COLO357 [25] = assay: Cytotoxicity against 2D culture of human Colo-357 cells measured after 72 hrs by MTT assay; format: functional, cell-based; conditions: COLO357, 72 h; outline: as §1

COc1cc2c(c(OC)c1OC)-c1ccc(OC)c(=O)cc1[C@@H](NC(C)=O)CC2 [COLCHICINE]
0.08 µM: IC50 (BXPC-3) | IC50 (PANC-1 [8]) | IC50 (HaCaT)
0.4 µM: IC50 (A549)
> 0.8 µM: IC50 [20] | IC50 (EA.hy 926 [23])
0.16 µM: IC50 (MIA PaCa-2 [17]) | IC50 (COLO357 [25])
Non-Toxic: Activity (EA.hy 926 [3])
inactive: Activity (COLO357 [24])
74: Flu intensity (COLO357 [7])
active: Activity (MIA PaCa-2 [1]) | Activity (MIA PaCa-2 [2]) | Activity (COLO357 [4]) | Activity (PANC-1 [5]) | Activity (COLO357 [6]) | Activity (MIA PaCa-2 [9]) | Activity (COLO357 [10]) | Activity (COLO357 [11]) | Activity (COLO357 [12]) | Activity (COLO357 [13]) | Activity (MIA PaCa-2 [14]) | Activity (COLO357 [15]) | Activity (MIA PaCa-2 [16]) | Activity (MIA PaCa-2 [18]) | Activity (COLO357 [19]) | Activity (COLO357 [21]) | Activity (MIA PaCa-2 [22])

COc1cc2c(c(OC)c1OC)-c1cc3cc(COC(C)=O)oc3cc1C(=O)CC2
0.08 µM: IC50 (A549)
0.016 µM: IC50 (BXPC-3) | IC50 (PANC-1 [8]) | IC50 (MIA PaCa-2 [17]) | IC50 (COLO357 [25])

COc1cc2c(c(OC)c1OC)-c1cc3cc(CO)oc3cc1C(O)CC2 (centres undefined)
0.016 µM: IC50 (A549) | IC50 (BXPC-3) | IC50 (PANC-1 [8]) | IC50 (HaCaT) | IC50 (MIA PaCa-2 [17]) | IC50 (COLO357 [25])
> 0.8 µM: IC50 [20] | IC50 (EA.hy 926 [23])
110: Flu intensity (COLO357 [7])
active: Activity (MIA PaCa-2 [1]) | Activity (MIA PaCa-2 [2]) | Activity (COLO357 [4]) | Activity (PANC-1 [5]) | Activity (COLO357 [6]) | Activity (MIA PaCa-2 [9]) | Activity (COLO357 [10]) | Activity (COLO357 [11]) | Activity (COLO357 [12]) | Activity (COLO357 [13]) | Activity (MIA PaCa-2 [14]) | Activity (COLO357 [15]) | Activity (MIA PaCa-2 [16]) | Activity (MIA PaCa-2 [18]) | Activity (COLO357 [19]) | Activity (COLO357 [21]) | Activity (MIA PaCa-2 [22]) | Activity (COLO357 [24])
Non-Toxic: Activity (EA.hy 926 [3])

COc1cc2c(c(OC)c1OC)-c1cc3cc(CCO)oc3cc1C(=O)CC2
0.4 µM: IC50 (A549) | IC50 (BXPC-3) | IC50 (PANC-1 [8])
> 0.4 µM: IC50 (MIA PaCa-2 [17]) | IC50 (COLO357 [25])

COc1cc2c(c(OC)c1OC)-c1cc3cc(CO)oc3cc1C(=O)CC2
> 0.8 µM: IC50 [20] | IC50 (EA.hy 926 [23])
Non-Toxic: Activity (EA.hy 926 [3])
0.016 µM: IC50 (A549) | IC50 (BXPC-3) | IC50 (PANC-1 [8]) | IC50 (HaCaT) | IC50 (COLO357 [25])
73: Flu intensity (COLO357 [7])
inactive: Activity (COLO357 [24])
0.064 µM: IC50 (MIA PaCa-2 [17])
active: Activity (MIA PaCa-2 [1]) | Activity (MIA PaCa-2 [2]) | Activity (COLO357 [4]) | Activity (PANC-1 [5]) | Activity (COLO357 [6]) | Activity (MIA PaCa-2 [9]) | Activity (COLO357 [10]) | Activity (COLO357 [11]) | Activity (COLO357 [12]) | Activity (COLO357 [13]) | Activity (MIA PaCa-2 [14]) | Activity (COLO357 [15]) | Activity (MIA PaCa-2 [16]) | Activity (MIA PaCa-2 [18]) | Activity (COLO357 [19]) | Activity (COLO357 [21]) | Activity (MIA PaCa-2 [22])

COc1cc2c(c(OC)c1OC)-c1cc3cc(C(C)O)oc3cc1C(=O)CC2 (centres undefined)
> 0.1 µM: IC50 (MIA PaCa-2 [17])
0.04 µM: IC50 (A549)
0.08 µM: IC50 (BXPC-3)
0.1 µM: IC50 (COLO357 [25])
0.07 µM: IC50 (PANC-1 [8])

COc1cc2c(c(OC)c1OC)-c1cc3cc(C(C)O)oc3cc1C(O)CC2 (centres undefined)
0.03 µM: IC50 (BXPC-3) | IC50 (PANC-1 [8])
0.064 µM: IC50 (MIA PaCa-2 [17]) | IC50 (COLO357 [25])
0.08 µM: IC50 (A549)

COc1cc2c(c(OC)c1OC)-c1cc3cc(CCO)oc3cc1C(O)CC2 (centres undefined)
> 0.4 µM: IC50 (MIA PaCa-2 [17]) | IC50 (COLO357 [25])
0.4 µM: IC50 (A549) | IC50 (BXPC-3) | IC50 (PANC-1 [8])
